# Source: PubChem BioAssay (several laboratories)
# 697 NFkB inh: inhibitors of the PMA/ionomycin-induced NF-kB reporter in 697 B cells; 697 B-cell NF-kB luciferase reporter, 16 h; inhibition, % at 4 µM; 330,000 tested, 0.33% active; in the data active means inhibition above about 35%
# aDG glyco up: increases alpha dystroglycan glycosylation; Pro5-aDG cells, alpha-DG glycosylation AlphaScreen (IIH6); 0% Pro5, 100% B10-LARGE cell signal; activation, % at 10 µM; 360,000 tested, 0.22% active;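 active means activation of at least 8% versus controls, or a plate z-score of at least 8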;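 further: Pro5 are CHO cells carrying HIG-tagged alpha-DG that lacks glycosylation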
# Jurkat NFkB inh: inhibitors of the PMA/ionomycin-induced NF-kB reporter in Jurkat cells. 330,000 tested, 0.53% active. inhibition, % at 4 µM. AID 435003. PMA/ionomycin-induced NF-kB luciferase reporter, luminescence; in the data active means inhibition above about 50%
# NR2E3 ag-1: NR2E3 (human) agonism; GST-NR2E3/biotin-RetCOR TR-FRET, 1536-well; inhibition of corepressor binding, % at 4.78 µM; 320,000 tested, 0.12% active; AID 2300;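 active means percent inhibition above the cutoff of mean plus 3 SD of all tested compounds, set per screening campaign, cut at about 20% in these data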;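 further: 0% = DMSO wells and 100% = biotin wells as full block of FRET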
# Target sequence (Q9Y5X4 whole entry, looked up): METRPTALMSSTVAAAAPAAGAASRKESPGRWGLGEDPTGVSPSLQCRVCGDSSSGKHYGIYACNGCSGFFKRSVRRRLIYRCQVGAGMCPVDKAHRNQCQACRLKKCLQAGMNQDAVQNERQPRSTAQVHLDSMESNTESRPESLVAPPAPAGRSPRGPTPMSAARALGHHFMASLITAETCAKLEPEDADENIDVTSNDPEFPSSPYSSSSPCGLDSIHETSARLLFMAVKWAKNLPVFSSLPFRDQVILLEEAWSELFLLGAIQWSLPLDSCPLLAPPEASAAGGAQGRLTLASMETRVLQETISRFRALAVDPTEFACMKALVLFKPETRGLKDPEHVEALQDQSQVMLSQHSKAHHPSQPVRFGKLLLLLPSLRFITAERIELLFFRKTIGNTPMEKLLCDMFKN
#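 Assay system: NR2E3–RetCOR corepressor complex. Quantity: 1.35 nM GST-NR2E3. Buffer or medium: pH 7.5 Tris-based buffer. Reagent: biotinylated RetCOR corepressor at 7 nM final. Schedule: 5 h at 4 °C. Detection: TR-FRET, emission read at 617 and 671 nm. Replicates: one well per compound, singlicate testing.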
# MPTP block: inhibitors of mitochondrial permeability transition pore. 360,000 tested, 1.4% active. isolated mouse mitochondria, Ca2+ swelling absorbance, 30 min. inhibition, % at 10 µM. AID 602449;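 active means inhibition of 50% or more, scaled per plate between neutral and stimulator controls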;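 further: 0% = DMSO wells given calcium and 100% = 1 mM EGTA wells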
# NR2E3 ag-2: human photoreceptor-specific nuclear receptor agonism | CHO-S Gal4-NCOR/VP16-NR2E3 two-hybrid, luciferase | inhibition of corepressor binding, % at 3.98 µM | 360,000 tested, 0.35% active | AID 602229;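 active means inhibition above the mean of all tested compounds plus 3 SD, cut at about 70% in these data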;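 further: 0% = DMSO with NR2E3 transfected cells and 100% = cells lacking NR2E3 construct; higher means lower luciferase signal from less NR2E3 corepressor binding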
# Jurkat NFkB conf: lowers PMA/ionomycin-induced NF-kB signal in Jurkat cells | shares compounds with Jurkat NFkB inh | Jurkat NF-kB luciferase, 16 h | inhibition, % at 4 µM | 2,700 tested, 27% active;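 active means inhibition reaching about 45% at 4 µM in either replicate, limit read from the data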;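 further: plate controls were PMA/ionomycin stimulated DMSO wells for no effect and unstimulated DMSO wells for full effect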
# Active calls of the source: *; x = no result given. Shown are actives, neighbours in structure and some others; about 2.4% of the full set was active somewhere.
SMILES,697 NFkB inh,aDG glyco up,Jurkat NFkB inh,NR2E3 ag-1,MPTP block,NR2E3 ag-2,Jurkat NFkB conf
C#Cc1ccc([C@@H]2C=C(C(=O)N3CCN(Cc4ccccc4)CC3)O[C@H](OCCCCO)C2)cc1,-18,1,80*,-1,1,75*,43
C/C(=N\NC(=S)NCCc1ccccc1)c1cccc(Br)c1,6,0,-1,-2,2,27,x
Cc1cccc(OCCC(=O)N(C)CC(=O)Nc2cccc3ccccc23)c1,-4,1,-9,0,0,17,x
COC(=O)[C@@H]1C[C@H]1[C@@H](NC(=O)c1cc(C)on1)c1ccccc1,10,0,-2,4,-3,-20,x
CCCCCCCCCCCCCCCC[n+]1cccc(C(=O)N(CC)CC)c1,-28,1,86*,1,0,17,75*
COc1cc(/C=C/C(=O)c2ccc([N+](=O)[O-])o2)ccc1O,-44,0,71*,2,8,36,47*
CN(CC(=O)Nc1cccc(F)c1)C(=O)c1ccc(N2CCCCCC2)c([N+](=O)[O-])c1,-11,1,-8,-2,2,-2,x
Cc1ccccc1OCCN(C#N)c1nc(N(C)C)nc(N(C)C)n1,4,0,0,0,0,-2,x
CC(C)(C)c1cc(C(=O)NNC(=O)Nc2ccccc2)n(Cc2ccccc2)n1,10,0,11,1,17,3,x
COC(=O)c1c(-c2ccc(Br)cc2)csc1NC(=O)Cc1ccc(OC)c(OC)c1,-16,0,20,-2,3,8,x
COC(=O)c1cnc(Oc2ccc(NC(=O)NC(=O)c3c(F)cccc3Cl)cc2)cc1C(F)(F)F,-23,0,50*,3,10,8,46
NC(=O)c1ccccc1NC(=O)/C=C/c1ccc(Cl)cc1,-110,0,-177,-3,1,-181,-73
COC(=O)c1cccc(NC(=O)NC(=O)c2ccccc2Cl)c1,3,0,62*,5,1,-62,-7
COc1cccc2sc(N(CCCN(C)C)C(=O)c3ccc(S(=O)(=O)N4CCc5ccccc5C4)cc3)nc12,10,0,2,0,0,4,x
O=C(N1CCN(c2ccccn2)CC1)N1c2ccccc2Sc2ccccc21,-30,0,68*,0,7,2,24
CSCC[C@H](NC(=O)N1CCn2c1nc1ccccc12)C(=O)NC1CC1,7,0,10,0,-1,9,x
Cc1nc(NC(=O)c2cnccn2)ccc1Br,x,0,x,x,2,-89,x
CC1CC2OC2CC1COC(=O)C1CC2OC2CC1C (stereo not given),x,0,x,x,1,32,x
CC(=O)C1=CCC(c2ccccc2F)N(S(=O)(=O)c2ccc(C)cc2)C1 (stereo not given),x,0,x,x,1,3,x
COc1ccccc1C(=O)Nc1nsc(-c2ccccc2)n1,-72,0,-84,-3,1,-91,x
Cc1ccc(C(=O)Nc2ccc(N3CCCCC3)cc2)cc1,-161,0,-176,x,1,-125,-113
COc1ccccc1Oc1ccc(-c2cnc3ccccc3n2)cc1[N+](=O)[O-],-70,0,59*,3,1,-10,-3
COc1ccccc1CNS(=O)(=O)c1ccc2c(c1)CC(C)N2C(=O)C1CC1 (stereo not given),-17,0,16,-1,4,29,x
COc1ccc(-c2nc(-c3ccc(Br)o3)no2)cc1,-242,0,-203,0,1,-89,-148
O=C(c1cccc(N2CCCC2=O)c1)N1CCN(c2cccc(Cl)c2)CC1,-65,0,53*,-6,0,-21,20
SMILES,697 NFkB inh,aDG glyco up,Jurkat NFkB inh,NR2E3 ag-1,MPTP block,NR2E3 ag-2,Jurkat NFkB conf
COc1ccccc1-c1cc(C(=O)Nc2cc(C)nn2-c2ccccc2)no1,-50,0,61*,3,0,-52,32
CCC(=O)O/N=C(\N)c1ccc(Oc2cc(C)c(Cl)c(C)c2)c([N+](=O)[O-])c1,-12,0,53*,0,5,-16,4
Cc1nnc(SCC(=O)Nc2ccc(F)cc2F)n(N)c1=O,4,0,-7,-1,0,-16,x
Cc1nc(Sc2nnnn2C)c2c3c(sc2n1)CCC3,-173,0,64*,3,-2,-8,53*
O=C(O)c1cccc(NC(CNS(=O)(=O)c2ccc(Cl)cc2)c2ccccc2)c1 (stereo not given),5,0,0,-2,0,-18,x
Fc1ccc(NC(=S)NCc2ccccc2)cc1,9,0,-11,-1,1,19,x
COc1cc(/C=C/c2ccc3cccc(O)c3n2)cc(OC)c1OC,-182,0,97*,-1,0,-103,35
Cc1ccc(C(=O)Nc2ccc3c(c2)OCCO3)cc1,-221,0,-48,x,0,-154,x
Cn1c2ccccc2c(=O)c2ccc(C#CC3(N)CCCCC3)cc21,-165,0,-176,5,0,-35,-17
CCc1cc2ccc(C)cc2nc1SCC(=O)Nc1cc(C)on1,-3,0,-18,-6,-2,-14,x
O=C1CC(c2cccc(Br)c2)c2cc3c(cc2N1)CCC3 (stereo not given),-72,0,54*,0,0,-42,45
COCCOC(=O)c1[nH]c2c(c1C)C(=O)CC(c1ccco1)C2 (stereo not given),-15,0,60*,0,0,-43,10
N#CCC(CNc1ncc(C(F)(F)F)cc1Cl)OC(=O)c1cccc([N+](=O)[O-])c1 (stereo not given),16,0,66*,2,4,16,14
Cc1oc(-c2ccccc2Cl)nc1CSCC(=O)NC1CCCC1,3,0,4,2,1,0,x
CSCCOC(=O)c1[nH]c2c(c1C)C(=O)CC(c1ccco1)C2 (stereo not given),-3,0,58*,0,0,-52,2
COc1ccc2nc(NC(=O)c3ccc4ncsc4c3)sc2c1,-203,0,-151,6,1,-112,-48
CC(=O)Oc1ccccc1-c1nc(/C=C/c2ccccc2)no1,-136,0,-105,x,0,-162,x
CSc1ccc(S(=O)(=O)N2c3ccccc3CC2C)cc1 (stereo not given),-4,0,55*,3,1,-35,27
CCN(CC)c1ccc2c(cc1=O)[C@@H](NC)CCc1cc(OC)c(OC)c(OC)c1-2,-3,0,60*,2,0,-30,3
CCc1cccc(C)c1NS(=O)(=O)Cc1ccccc1,4,0,15,-3,2,-33,x
CCOC(=O)C1=C(C)NC(SC)=C(C#N)C1CC(C)C (stereo not given),-66,0,57*,0,15,-5,17
COc1ccc([N+](=O)[O-])cc1NC(=O)C(C)OC(=O)c1cccnc1 (stereo not given),3,0,-4,3,1,-3,x
